One compound from ChEMBL document CHEMBL1123950, “N-(Retinoyl)amino acids. Synthesis and chemopreventive activity in vitro” (1988) can be followed below.

Common to all, as to assay type: functional, Cricetulus griseus
For assay [1], the system named is Cricetinae gen. sp. The assay can be described thus: Cultures with mild degree of squamous metaplasia at a concentration of 10e-10 M. A digest of the protocol: (§1)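 Tracheas from 29-31-day-old hamsters fed a vitamin A free diet; cultured in serum-free CMRL 1066 (insulin 1.0 μg/mL, hydrocortisone hemisuccinate 0.1 μg/mL, glutamine 2 mM, Garamycin 50 μg/mL), 50% O2/45% N2/5% CO2, rocked, 36 °C. Retinoid-free 3 days, then retinoid in DMSO (final 0.1%) for 7 days; medium and gas changed three times. Formalin-fixed day 10; squamous metaplasia graded: mild 2-10%, marked 10-40%, severe >40%.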

Assay [2] concerns Cricetinae gen. sp. The assay is described as follows: Cultures with minimal degree of squamous metaplasia at a concentration of 10e-9 M. The method, boiled down:
as §1

Assay [3] relates to Cricetinae gen. sp. The assay can be described thus: Cultures with no evidence of squamous metaplasia at a concentration of 10e-11 M. The method, boiled down: as §1
In assay [4] the test system is Cricetinae gen. sp. The assay can be described thus: Cultures with no evidence of squamous metaplasia at a concentration of 10e-8 M. The method, boiled down: as §1
Assay [5] concerns Cricetinae gen. sp. The assay is described as follows: Cultures with minimal degree of squamous metaplasia at a concentration of 10e-10 M. A digest of the protocol: as §1
In assay [6] the test system is Cricetinae gen. sp. The assay can be described thus: Cultures with marked degree of squamous metaplasia at a concentration of 10e-8 M. A digest of the protocol:
as §1

The test system of assay [7] is Cricetinae gen. sp. The assay can be described thus: Cultures with mild degree of squamous metaplasia at a concentration of 10e-8 M. The method, boiled down: as §1
In assay [8] the test system is Cricetinae gen. sp. The assay is described as follows: Cultures with marked degree of squamous metaplasia at a concentration of 10e-9 M. A digest of the protocol: as §1
The subject of assay [9] is Cricetinae gen. sp. The assay is described as follows: Cultures with minimal degree of squamous metaplasia at a concentration of 10e-11 M. The method, boiled down: as §1
The subject of assay [10] is Cricetinae gen. sp. The assay can be described thus: Reversal of keratinization in vitamin A deficient hamster trachea culture at a concentration of 10e-8 M. The conditions noted are these: read-out: ED50 (the source's name). A digest of the protocol:
(§2)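 Tracheas from 29-31-day-old hamsters kept on a vitamin A free diet, cultured in serum-free CMRL 1066 (insulin 1.0 μg/mL, hydrocortisone hemisuccinate 0.1 μg/mL, glutamine 2 mM, Garamycin 50 μg/mL), 50% O2/45% N2/5% CO2, rocked at 36 °C. Retinoid-free for 3 days, then retinoid in DMSO (0.1% final) for 7 days. Fixed in formalin; squamous metaplasia graded mild 2-10%, marked 10-40%, severe >40%.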

The test system of assay [11] is Cricetinae gen. sp. The assay is described as follows: Cultures with mild degree of squamous metaplasia at a concentration of 10e-9 M. A digest of the protocol:
as §1

In assay [12] the test system is Cricetinae gen. sp. The assay can be described thus: Cultures with minimal degree of squamous metaplasia at a concentration of 10e-8 M. A digest of the protocol:
as §1

For assay [13], the system named is Cricetinae gen. sp. The assay can be described thus: Cultures with mild degree of squamous metaplasia at a concentration of 10e-11 M. A digest of the protocol:
as §1

In assay [14] the test system is Cricetinae gen. sp. The assay can be described thus: Cultures with severe degree of squamous metaplasia at a concentration of 10e-11 M. The method, boiled down:
as §2

Assay [15] relates to Cricetinae gen. sp. The assay is described as follows: Cultures with marked degree of squamous metaplasia at a concentration of 10e-10 M. A digest of the protocol: as §1
The test system of assay [16] is Cricetinae gen. sp. The assay can be described thus: Cultures with no evidence of squamous metaplasia at a concentration of 10e-9 M. A digest of the protocol: as §1
In assay [17] the test system is Cricetinae gen. sp. The assay is described as follows: Cultures with no evidence of squamous metaplasia at a concentration of 10e-10 M. A digest of the protocol: as §1
The subject of assay [18] is Cricetinae gen. sp. The assay can be described thus: Cultures with severe degree of squamous metaplasia at a concentration of 10e-9 M. A digest of the protocol:
as §2

Assay [19] concerns Cricetinae gen. sp. The assay is described as follows: Cultures with severe degree of squamous metaplasia at a concentration of 10e-10 M. A digest of the protocol:
as §2

Assay [20] relates to Cricetinae gen. sp. The assay can be described thus: Cultures with severe degree of squamous metaplasia at a concentration of 10e-8 M. The method, boiled down:
as §2

The subject of assay [21] is Cricetinae gen. sp. The assay can be described thus: Cultures with marked degree of squamous metaplasia at a concentration of 10e-11 M. A digest of the protocol:
as §1

As for `CC1=C(/C=C/C(C)=C/C=C/C(C)=C/C(=O)NC(Cc2ccccc2)C(=O)O)C(C)(C)CCC1` (stereo unspecified), the Culture in assay [1] is reported as 29%; in [2], 0%; in assay [3] it was 14%; in assay [4], 71%; in assay [5], 0%; in [6], 0%. The Culture is on record as 29% in assay [7]; 43% in assay [8]; 0% in [9]; 0% in assay [11]; 0% in [12]; 14% in assay [13]. In addition, the Culture came out at 0% in [14]; 14% in assay [15]; 57% in assay [16]; 43% in assay [17]; 0% in assay [18]; 14% in assay [19]. The Culture in assay [20] is 0%; in [21] it was 72%. The EC50 in assay [10] was 0.5 nM.
